From ChEMBL document CHEMBL2384980, “Development of cell-active non-peptidyl inhibitors of cysteine cathepsins” (Bioorg Med Chem, 2013)
pKi: −log10 of the molar value. Each block holds one molecule with its values, some of them ahead of it. Active and inactive are the calls of the source. No cut-off for these calls is given here.

Columns and labels:
Cathepsin B [1] = target: T1, Cathepsin B (Homo sapiens, UniProt P07858); experiment: Time dependent inhibition of human liver cathepsin B using Z-RR-para-nitroanilide as substrate at 500 uM
Outline: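 Screening: human liver cathepsin B (175 nM) activated in 100 mM sodium phosphate pH 6.0, 5 mM DTT, 1 mM EDTA, incubated with 500 µM inhibitor (5% DMSO) at 30 °C for 10 min; aliquot diluted 17.5-fold into 3 mM Z-RR-pNA, residual activity from initial rates at 405 nm.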

Cathepsin B [2] = target: T1, Cathepsin B; experiment: Inhibition of cathepsin B in human MDA-MB-231 cells assessed as increase in E-cadherin levels at 1 to 5 uM after 30 mins by Western blotting analysis; assay type: cell-based
[3] = target: Cathepsin S (Homo sapiens) (UniProt P25774); experiment: Inhibition of cathepsin S in human MDA-MB-231 cells assessed as increase in E-cadherin levels at 1 to 5 uM after 30 mins by Western blotting analysis; assay type: cell-based
Chain of Cathepsin S (Homo sapiens) (P25774 115-331 limits assumed): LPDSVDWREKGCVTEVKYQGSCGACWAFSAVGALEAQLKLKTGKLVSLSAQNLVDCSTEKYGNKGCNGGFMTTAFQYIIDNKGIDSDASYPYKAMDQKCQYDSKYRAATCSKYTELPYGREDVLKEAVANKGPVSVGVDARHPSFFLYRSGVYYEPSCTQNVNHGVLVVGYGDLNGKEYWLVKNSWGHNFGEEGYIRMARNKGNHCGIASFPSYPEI

Cathepsin B [4] = target: T1, Cathepsin B; experiment: Irreversible inhibition of human liver cathepsin B using Z-RR-para-nitroanilide as substrate measured after dilution of compound-inactivated enzyme complex
MDA-MB-231 [5] = experiment: Inhibition of cathepsin in human MDA-MB-231 cells assessed as decrease in cell migratory behavior after 6 hrs by microscopic analysis; assay type: cell-based
Outline: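 MDA-MB-231 cells plated as concentric circles through a sedimentation manifold on BSA-coated glass slide; after manifold removal, treated with 0.05% DMSO or inhibitor (10 and 20 µM) for 6 h at 37 °C. Images at t0 and t6; motility taken as change in total area (µm2), mean ± S.D. of triplicates.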

[6] = target: Cathepsin S (Homo sapiens) (UniProt P25774); experiment: Inhibition of cathepsin S in human MDA-MB-231 cells assessed as increase in E-cadherin levels after 20 mins by immunofluorescence assay; assay type: cell-based
Outline: (§1)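 MDA-MB-231 cells (IMDM, 10% FBS, 37 °C, 5% CO2) on glass coverslips 24 h, treated 20 min at 37 °C with vehicle (0.1% DMSO) or inhibitor. Fixed in 3.7% PFA, permeabilized, blocked, mouse anti-E-cadherin (1:100) overnight at 4 °C, then Alexa 594 secondary, Hoechst nuclei. Mean peripheral fluorescence intensity, 28 cells per condition, three independent experiments.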

Cathepsin B [7] = target: T1, Cathepsin B; experiment: Inhibition of human liver cathepsin B using Z-RR-para-nitroanilide as substrate assessed as reversible equilibrium binding constant by Kitz-Wilson plot analysis
Outline: (§2)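 Cathepsin B (175 nM, pH 6.0 phosphate, DTT/EDTA, 30 °C, 5% DMSO) inactivated at 25, 50, 75, 100 and 150 µM inhibitor; residual activity with 3 mM Z-RR-pNA at intervals. kobs from single-exponential fit of activity vs time at each concentration; Ki and ki from Kitz–Wilson analysis.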

[8] = target: T2, Cathepsin F (Homo sapiens) (UniProt Q9UBX1); experiment: Inhibition of human cathepsin F using Z-FR-AMC as substrate
T2 sequence (whole entry): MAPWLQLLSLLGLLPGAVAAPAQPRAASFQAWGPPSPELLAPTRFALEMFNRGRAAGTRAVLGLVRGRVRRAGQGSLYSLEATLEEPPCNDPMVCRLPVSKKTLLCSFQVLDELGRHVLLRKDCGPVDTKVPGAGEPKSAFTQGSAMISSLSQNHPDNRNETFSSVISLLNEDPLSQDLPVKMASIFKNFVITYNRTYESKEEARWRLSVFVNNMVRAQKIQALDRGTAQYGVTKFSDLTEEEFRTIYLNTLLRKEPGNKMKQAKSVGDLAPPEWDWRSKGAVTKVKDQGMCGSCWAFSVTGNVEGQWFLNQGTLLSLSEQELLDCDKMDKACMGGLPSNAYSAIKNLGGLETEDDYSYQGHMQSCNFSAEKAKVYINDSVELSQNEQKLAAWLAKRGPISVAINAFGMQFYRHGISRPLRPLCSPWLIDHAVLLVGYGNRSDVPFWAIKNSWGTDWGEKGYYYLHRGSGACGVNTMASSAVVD
Outline: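 Human cathepsin F (10.8 nM final) activated 10 min at 25 °C in 50 mM potassium phosphate pH 6.5, 2.5 mM DTT, 2.5 mM EDTA, 1.0 mg/ml BSA; inhibitor added, aliquots at intervals into assay with 3 µM Z-FR-AMC at 25 °C. Second-order constant = kobs divided by inhibitor concentration.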

Trypsin (Homo sapiens) = Trypsin (Homo sapiens) (UniProt P07477+P07478+P35030); experiment: Inhibition of trypsin (unknown origin) using N-alpha-benzoyl-DL-arginine-p-nitroanilide as substrate; assay type: protein assay
Outline: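 Trypsin freshly prepared in 1 mM HCl, pre-activated (190–200 U/µl final), inhibitor added; aliquots at intervals into 67 mM sodium phosphate with 3 mM BAPNA, initial rate at 410 nm. Time-dependent inhibition examined up to 1 mM over 1 h.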

Homo sapiens [9] = species on record: Homo sapiens; experiment: Selectivity ratio of Kinact for human liver cathepsin B to Kinact for human cathepsin S
[10] = target: Cathepsin S (Homo sapiens) (UniProt P25774); experiment: Inhibition of human cathepsin S using Z-VVR-AMC as substrate
Outline: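 Human cathepsin S (134.6 nM final) activated 10 min in 100 mM potassium phosphate pH 6.5, 5 mM DTT, 5 mM EDTA; inactivated with inhibitor at 75 µM. Aliquots at intervals into buffer (8% DMSO) with 250 µM Z-VVR-AMC, Ex/Em 365/440 nm. Second-order constant = kobs/[I].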

Cathepsin B [11] = target: T1, Cathepsin B; experiment: Time dependent inhibition of human liver cathepsin B using Z-RR-para-nitroanilide as substrate
Outline: (§3)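 Human liver cathepsin B (175 nM final) activated 10 min in 100 mM sodium phosphate pH 6.0, 5 mM DTT, 1 mM EDTA; inhibitor added (5% DMSO, pseudo-first order) at 30 °C. Aliquots diluted 17.5-fold into assay with 3 mM Z-RR-pNA; initial rates at 405 nm give residual activity over time.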

Homo sapiens [12] = species on record: Homo sapiens; experiment: Selectivity ratio of Kinact for human liver cathepsin B to Kinact for human cathepsin D
[13] = target: T3, Cathepsin G (Homo sapiens) (UniProt P08311); experiment: Inhibition of human cathepsin G using Suc-AAPF-pNA as substrate
T3 sequence (whole entry): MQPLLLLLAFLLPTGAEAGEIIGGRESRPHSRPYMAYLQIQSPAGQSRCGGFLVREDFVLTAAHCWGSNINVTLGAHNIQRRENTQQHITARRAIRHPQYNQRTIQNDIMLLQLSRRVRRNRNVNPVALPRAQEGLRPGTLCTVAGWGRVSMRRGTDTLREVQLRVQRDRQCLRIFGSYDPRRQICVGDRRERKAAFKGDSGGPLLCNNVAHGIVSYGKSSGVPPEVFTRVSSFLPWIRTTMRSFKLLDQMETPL
Outline: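 Human cathepsin G (7.66 nM final) activated 15 min in 20 mM Tris-HCl pH 7.4, 500 mM NaCl; inhibitor added, aliquots at intervals into buffer with 3.4 mM Suc-AAPF-pNA. Time-dependent inhibition examined up to 1 mM over 1 h.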

Cathepsin B [14] = target: T1, Cathepsin B; experiment: Inhibition of human liver cathepsin B using Z-RR-para-nitroanilide as substrate; outline: as §3
Cathepsin B [15] = target: T1, Cathepsin B; experiment: Inhibition of human liver cathepsin B using Z-RR-para-nitroanilide as substrate assessed as first-order inactivation rate constant by Kitz-Wilson plot analysis; outline: as §2
Cathepsin B [16] = target: T1, Cathepsin B; experiment: Inhibition of cathepsin B in human MDA-MB-231 cells using Z-RR-AMC as substrate at 20 uM preincubated for 20 mins prior to substrate addition measured after 10 mins by confocal microscopic analysis; assay type: cell-based
Outline: (§4)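 Live-cell confocal imaging of MDA-MB-231 cells on poly-D-lysine glass dishes in phenol-red-free medium with 15 mM HEPES plus Oxyrase/10 mM lactate. Cells treated with 0.1% DMSO or inhibitor 20 min at 37 °C, then Z-RR-AMC (25 µM final) for 10 min. […]; average whole-cell fluorescence, 8-10 cells per experiment, three independent experiments.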

[17] = target: T4, Tyrosine-protein phosphatase non-receptor type 1 (Homo sapiens) (UniProt P18031); experiment: Inhibition of human PTP1B
T4 sequence (whole entry): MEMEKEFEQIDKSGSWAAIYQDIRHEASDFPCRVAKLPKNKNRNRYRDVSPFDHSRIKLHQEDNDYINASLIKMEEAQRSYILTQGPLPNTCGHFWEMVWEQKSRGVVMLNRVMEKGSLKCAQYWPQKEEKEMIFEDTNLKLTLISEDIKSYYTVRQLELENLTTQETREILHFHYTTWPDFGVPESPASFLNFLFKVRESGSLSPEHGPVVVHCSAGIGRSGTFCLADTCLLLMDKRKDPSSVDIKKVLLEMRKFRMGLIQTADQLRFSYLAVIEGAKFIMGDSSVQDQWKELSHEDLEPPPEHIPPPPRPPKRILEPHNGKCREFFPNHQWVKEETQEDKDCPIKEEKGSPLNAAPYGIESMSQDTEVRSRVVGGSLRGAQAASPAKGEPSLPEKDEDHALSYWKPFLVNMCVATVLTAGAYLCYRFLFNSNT

[18] = Half life of the compound at 2.5 mM at pH 7.4 by NMR spectrophotometric analysis; assay type: physicochemical
Outline: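 Hydrolytic stability by NMR: stock in deuterated DMSO added to deuterated phosphate buffer, pH 7.4 (D2O), final 2.5 mM, pseudo-first order. Spectra recorded at intervals; integrations of starting and final species compared, data fitted to single exponential decay, t1/2 = 0.693/k.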

Cathepsin B [19] = target: T1, Cathepsin B; experiment: Inhibition of human liver cathepsin B using Z-RR-para-nitroanilide as substrate in presence of leupeptin
Outline: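 Active-site protection: cathepsin B inactivation (175 nM, pH 6.0 phosphate buffer with DTT/EDTA, 30 °C, 5% DMSO) run in presence of leupeptin (40 nM); residual activity measured with 3 mM Z-RR-pNA at 405 nm.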

Cathepsin B [20] = target: T1, Cathepsin B; experiment: Inhibition of human liver cathepsin B in presence of azide ion
Cathepsin B [21] = target: T1, Cathepsin B; experiment: Inhibition of cathepsin B in human MDA-MB-231 cells assessed as increase in E-cadherin levels after 20 mins by immunofluorescence assay; assay type: cell-based; outline: as §1
Cathepsin B [22] = target: T1, Cathepsin B; experiment: Irreversible inhibition of human liver cathepsin B after 10 mins by mass spectrophotometric analysis
Outline: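 Activated cathepsin B incubated with inhibitor (800 µM) or 5% DMSO control for 10 min under kinetic-study conditions; samples mixed 1:9 with saturated α-cyano-4-hydroxycinnamic acid and analysed by MALDI mass spectrometry, positive linear mode.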

Cathepsin B [23] = target: T1, Cathepsin B; experiment: Inhibition of cathepsin B in human MDA-MB-231 cells using Z-RR-AMC as substrate preincubated for 20 mins prior to substrate addition measured after 10 mins by confocal microscopic analysis; assay type: cell-based; outline: as §4
MDA-MB-231 [24] = experiment: Inhibition of cathepsin in human MDA-MB-231 cells assessed as change in cellular morphology at 20 uM by microscopic analysis; assay type: cell-based
Homo sapiens [25] = species on record: Homo sapiens; experiment: Selectivity ratio of Kinact for human liver cathepsin B to Kinact for human cathepsin F
[26] = target: Cathepsin D (Homo sapiens) (UniProt P07339); experiment: Inhibition of human cathepsin D using Mca-Gly-Lys-Pro-Ile-Leu-Phe-Phe-Arg-Leu-Lys(Dnp)-D-Arg-NH2 as substrate
Chain of Cathepsin D (Homo sapiens) (P07339 65-162 limits assumed): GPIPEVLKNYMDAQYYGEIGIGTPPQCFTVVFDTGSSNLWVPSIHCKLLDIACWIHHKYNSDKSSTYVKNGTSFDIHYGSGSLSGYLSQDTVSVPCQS
Chain of Cathepsin D (Homo sapiens) (P07339 169-412 limits assumed): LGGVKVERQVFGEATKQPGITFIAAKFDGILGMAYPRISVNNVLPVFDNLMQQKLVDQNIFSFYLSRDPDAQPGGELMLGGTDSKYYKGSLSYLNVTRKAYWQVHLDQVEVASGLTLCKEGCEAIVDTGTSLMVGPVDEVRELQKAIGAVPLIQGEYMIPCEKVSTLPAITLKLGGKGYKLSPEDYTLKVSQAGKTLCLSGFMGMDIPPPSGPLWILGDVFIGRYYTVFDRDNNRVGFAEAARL

Cathepsin B [27] = target: T1, Cathepsin B; experiment: Inhibition of human liver cathepsin B
Outline: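 Human liver cathepsin B (175 nM final) activated 10 min in 100 mM sodium phosphate pH 6.0 with 5 mM DTT, 1 mM Na2EDTA, then incubated with inhibitor (5% DMSO) at 30 °C under pseudo-first-order conditions. Aliquots diluted 17.5-fold into 3 mM Z-RR-pNA; initial rates read at 405 nm. Screening used 500 µM inhibitor with residual activity after 10 min.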

SMILES: O=S(=O)(c1ccc2ccccc2c1)C1CO1 (stereo not given)
inhibition (Cathepsin B [1]): 18%

SMILES: Cc1ccc(C)c(S(=O)(=O)C2CO2)c1 (stereo not given)
inhibition (Cathepsin B [1]): 42%

SMILES: O=S(=O)(c1ccc(Cl)cc1)C1CO1 (stereo not given)
inhibition (Cathepsin B [1]): 44%

SMILES: O=S(=O)(CC1CS1)c1ccccc1 (stereo not given)
inhibition (Cathepsin B [1]): inactive

SMILES: O=S(=O)(c1cc(Cl)cc(Cl)c1)C1CO1 (stereo not given)
inhibition (Cathepsin B [1]): 50%

SMILES: O=S(=O)(c1ccc(OC(F)(F)F)cc1)C1CO1 (stereo not given)
inhibition (Cathepsin B [1]): 30%

SMILES: COc1ccc(OC)c(S(=O)(=O)C2CO2)c1 (stereo not given)
inhibition (Cathepsin B [1]): 25%

SMILES: CC(=O)N[C@@H](CC(C)C)C(=O)N[C@@H](CC(C)C)C(=O)N[C@H](C=O)CCCNC(=N)N [LEUPEPTIN]
pKi (Cathepsin B [27]): 8.30

The next lines start with results.

inhibition (Cathepsin B [1]): 35%
SMILES: COc1cccc(S(=O)(=O)C2CO2)c1 (stereo not given)

inhibition (Cathepsin B [1]): inactive
SMILES: O=S(=O)(c1ccccc1)C1OC1c1ccc(F)cc1 (stereo not given)

inhibition (Cathepsin B [1]): inactive
SMILES: O=S(=O)(CC1CO1)c1ccccc1 (stereo not given)

inhibition (Cathepsin B [1]): 40%
SMILES: Cc1cccc(S(=O)(=O)C2CO2)c1 (stereo not given)

inhibition (Cathepsin B [1]): > 98%
inhibition (Cathepsin B [2]): Active
inhibition [3]: Active
inhibition (Cathepsin B [4]): Active
inhibition [6]: Dose-dependent effect
pKi (Cathepsin B [7]): 4.07
Kinact [8]: 21.7 M⁻¹ s⁻¹
inhibition (Trypsin (Homo sapiens)): inactive
Selectivity ratio (Homo sapiens [9]): 1.9
Kinact [10]: 19.9 M⁻¹ s⁻¹
inhibition (Cathepsin B [11]): Active
Selectivity ratio (Homo sapiens [12]): 38
inhibition [13]: inactive
Kinact (Cathepsin B [14]): 40.7 M⁻¹ s⁻¹
Kinact (Cathepsin B [15]): 0.21 min⁻¹
inhibition (Cathepsin B [16]): Active
inhibition [17]: inactive
half-life at 2500 µM [18]: 3.6 h
inhibition (Cathepsin B [19]): inactive
inhibition (Cathepsin B [20]): Active
inhibition (Cathepsin B [21]): Dose-dependent effect
inhibition (Cathepsin B [22]): Active
inhibition (Cathepsin B [23]): Dose-dependent effect
Selectivity ratio (Homo sapiens [25]): 1.9
Kinact [26]: 1.08 M⁻¹ s⁻¹
SMILES: CCc1ccccc1S(=O)(=O)C1CO1 (stereo not given)
inhibition (MDA-MB-231 [5]): Dose-dependent effect
inhibition (MDA-MB-231 [24]): Active

inhibition (Cathepsin B [1]): inactive
SMILES: CCCC1OC1S(=O)(=O)c1ccccc1 (stereo not given)
